# Results from ChEMBL document CHEMBL1149196 (J Med Chem, 2004).
# Assays:
# [1] = biological target: Monoamine transporters; Norepinephrine & serotonin (Rattus norvegicus) (UniProt P31652+Q9WTR4); experiment: Ratio of affinity for Norepinephrine transporter to that of Serotonin transporter; type: protein assay
# Summary of the method: (§1)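 Ratios of Ki values from rat synaptosomal [3H]amine uptake inhibition at SERT (midbrain), DAT (striatum) and NET (parietal/occipital cortex). Ki came from IC50 via Cheng–Prusoff.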
# [2] = biological target: Norepinephrine transporter (Rattus norvegicus, UniProt Q9WTR4); experiment: Ability to inhibit high affinity uptake of [3H]NE at Norepinephrine transporter (NET) using rat brain parietal/occipital cortex; type: tissue-based
# Summary of the method: (§2)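 Rat synaptosomal (P2) uptake: striatum for DAT, midbrain for SERT, parietal/occipital cortex for NET, in modified KRH pH 7.4 with nialamide. Drug preincubated 30 min at 4 °C, then 15 min at 37 °C. [3H]amine final ~5 nM (DA, 5-HT) or 9 nM (NE), 5 min uptake, stopped with cold Na-free buffer and filtered. Background from 0 °C tubes. IC50 converted to Ki by Cheng–Prusoff. Mean ± SE, ≥3 experiments.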
# [3] = biological target: Sodium-dependent dopamine transporter (Rattus norvegicus, UniProt P23977); experiment: Ability to inhibit high affinity uptake of [3H]DA at Dopamine transporter (DAT) using rat brain striatum; type: tissue-based; summary of the method: as §2
# [4] = biological target: Monoamine transporters; serotonin & dopamine (Rattus norvegicus) (UniProt P31652+P23977); experiment: Ratio of affinity for serotonin transporter to that of dopamine transporter; type: protein assay; summary of the method: as §1
# [5] = biological target: T1, Sodium-dependent serotonin transporter (Rattus norvegicus, UniProt P31652); experiment: (§3) Ability to inhibit high affinity uptake of [3H]-5-HT at Serotonin transporter (SERT) using rat midbrain; type: tissue-based; summary of the method: as §2
# Target sequence in this assay (P31652 whole entry): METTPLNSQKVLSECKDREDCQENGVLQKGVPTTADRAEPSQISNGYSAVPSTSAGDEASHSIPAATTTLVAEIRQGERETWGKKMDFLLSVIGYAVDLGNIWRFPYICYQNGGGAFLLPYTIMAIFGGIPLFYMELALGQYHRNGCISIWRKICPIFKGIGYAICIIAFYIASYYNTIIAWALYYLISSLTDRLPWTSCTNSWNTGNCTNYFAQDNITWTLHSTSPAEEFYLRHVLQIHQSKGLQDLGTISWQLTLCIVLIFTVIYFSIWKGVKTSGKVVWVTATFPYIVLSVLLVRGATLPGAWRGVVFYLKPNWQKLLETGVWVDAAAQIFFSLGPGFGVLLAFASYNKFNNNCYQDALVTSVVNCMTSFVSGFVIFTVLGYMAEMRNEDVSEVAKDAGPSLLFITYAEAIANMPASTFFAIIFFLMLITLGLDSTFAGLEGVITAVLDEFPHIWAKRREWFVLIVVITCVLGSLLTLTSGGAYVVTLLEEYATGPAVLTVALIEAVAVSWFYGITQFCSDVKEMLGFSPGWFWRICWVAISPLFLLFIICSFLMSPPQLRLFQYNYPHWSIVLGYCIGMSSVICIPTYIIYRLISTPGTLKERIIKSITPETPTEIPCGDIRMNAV
# [6] = biological target: T1, Sodium-dependent serotonin transporter; experiment: as §3; type: tissue-based; remark: listed apart in the source
# Summary of the method: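 Rat midbrain P2 synaptosomes in ice-cold modified KRH buffer (pH 7.4, with 0.01 mM nialamide). Drug preincubated 30 min at 4 °C, then 15 min at 37 °C. Uptake started with ~5 nM [3H]5-HT (final) and run 5 min. Stopped with cold sodium-free glucosamine buffer and GF/C filtration. IC50 by LIGAND, converted to Ki by Cheng–Prusoff. Mean ± SE of ≥3 experiments.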
# Target sequence in this assay (P31652 whole entry, looked up): as the sequence (P31652 whole entry) above
# Norepinephrine transporter, sequence (Q9WTR4 whole entry): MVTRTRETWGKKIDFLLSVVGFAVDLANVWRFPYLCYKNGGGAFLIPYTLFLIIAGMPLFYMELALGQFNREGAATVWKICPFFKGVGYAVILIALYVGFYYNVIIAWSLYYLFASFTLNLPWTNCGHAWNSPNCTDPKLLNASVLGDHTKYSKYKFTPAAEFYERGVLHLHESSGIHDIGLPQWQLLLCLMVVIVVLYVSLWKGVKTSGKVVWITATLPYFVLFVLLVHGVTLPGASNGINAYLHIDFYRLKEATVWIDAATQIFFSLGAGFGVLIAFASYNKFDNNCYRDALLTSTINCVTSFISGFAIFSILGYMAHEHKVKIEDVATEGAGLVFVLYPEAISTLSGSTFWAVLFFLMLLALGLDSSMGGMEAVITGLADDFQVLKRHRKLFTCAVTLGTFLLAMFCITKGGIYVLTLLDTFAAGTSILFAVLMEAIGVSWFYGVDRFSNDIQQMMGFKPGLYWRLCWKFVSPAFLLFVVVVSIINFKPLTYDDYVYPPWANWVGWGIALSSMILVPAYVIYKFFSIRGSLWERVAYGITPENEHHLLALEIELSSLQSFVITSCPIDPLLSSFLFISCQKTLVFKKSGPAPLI
# Monoamine transporters; serotonin & dopamine (Rattus norvegicus), sequence (P23977 whole entry, looked up): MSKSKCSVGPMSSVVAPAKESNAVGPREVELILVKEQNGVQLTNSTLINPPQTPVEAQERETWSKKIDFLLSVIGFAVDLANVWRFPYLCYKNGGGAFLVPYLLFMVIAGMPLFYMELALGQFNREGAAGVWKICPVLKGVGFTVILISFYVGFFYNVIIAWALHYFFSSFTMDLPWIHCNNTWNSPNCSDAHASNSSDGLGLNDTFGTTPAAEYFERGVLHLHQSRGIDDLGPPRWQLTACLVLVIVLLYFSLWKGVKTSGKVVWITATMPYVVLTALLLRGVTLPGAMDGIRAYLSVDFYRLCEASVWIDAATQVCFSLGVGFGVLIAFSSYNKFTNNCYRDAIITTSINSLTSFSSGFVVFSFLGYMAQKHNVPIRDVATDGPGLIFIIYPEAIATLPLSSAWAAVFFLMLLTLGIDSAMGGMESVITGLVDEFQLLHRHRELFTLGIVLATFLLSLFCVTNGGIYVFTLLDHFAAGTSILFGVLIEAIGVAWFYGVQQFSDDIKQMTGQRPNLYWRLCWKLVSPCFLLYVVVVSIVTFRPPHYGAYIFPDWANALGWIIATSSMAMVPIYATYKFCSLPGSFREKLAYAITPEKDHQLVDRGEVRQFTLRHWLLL
# Monoamine transporters; serotonin & dopamine (Rattus norvegicus), sequence (P31652 whole entry, looked up): as the sequence (P31652 whole entry) above
# Sodium-dependent dopamine transporter, sequence (P23977 whole entry): as the sequence (P23977 whole entry, looked up) above
SMILES,Ratio [1],Ki [2] [nM],Ki [3] [nM],Ratio [4],Ki [5] [nM],Ki [6] [nM]
CN1CC[C@H](c2ccc(Cl)cc2)[C@@H](CC(=O)OCCCc2ccccc2)C1,0.59,48,36,2.3,82,–
CN1CC[C@H](c2ccc(Cl)cc2)C(C(=O)N2CCCC2)C1 (some centres not stated),–,2000,–,–,–,–
CN1CC[C@H](c2ccc(Cl)cc2)[C@@H](C(=O)OC(C)(C)C)C1,0.061,350,318,18,5750,–
COC(=O)CC[C@H]1CN(C)CC[C@@H]1c1ccc(Cl)cc1,0.12,31,68,3.8,255,–
C=CCOC[C@H]1CN(C)CC[C@@H]1c1ccc(Cl)cc1,0.087,20,60,3.9,231,–
CN1CC[C@H](c2ccc(Cl)cc2)[C@@H](CCC(=O)NC23CC4CC(CC(C4)C2)C3)C1,0.26,152,446,1.3,585,–
COC(=O)/C=C/[C@H]1CN(C)CC[C@@H]1c1ccc(Cl)cc1,0.54,272,53,9.5,501,–
CN1CC[C@H](c2ccc(Cl)cc2)[C@@H](CC(=O)N(C)Cc2ccccc2)C1,0.49,32,165,0.4,66,–
CN1CC[C@H](c2ccc(Cl)cc2)[C@@H](COC(=O)NC23CC4CC(CC(C4)C2)C3)C1,1.5,56,56,0.66,37,–
CN1CC[C@H](c2ccc(Cl)cc2)[C@@H](C(=O)OCCCCCc2ccccc2)C1,0.21,382,53,34,1790,–
CN1CC[C@H](c2ccc(Cl)cc2)C(C(=O)Oc2ccccc2)C1 (some centres not stated),1,2180,906,2.3,2120,–
CN1CC[C@H](c2ccc(Cl)cc2)C(C(=O)N(C)C)C1 (some centres not stated),0.03,569,2140,8.8,18900,–
CN1CC[C@H](c2ccc(Cl)cc2)[C@@H](CCCO)C1,0.2,564,16,175,2810,–
CC(=O)OC[C@H]1CN(C)CC[C@@H]1c1ccc(Cl)cc1,0.26,235,599,1.5,901,–
CN1CC[C@H](c2ccc(Cl)cc2)[C@@H](C(=O)O)C1,2.2,–,–,0.76,131000,282000
CN1CC[C@H](c2ccc(Cl)cc2)[C@@H](COC(=O)Nc2ccccc2)C1,0.026,33,91,14,1290,–
CN1CC[C@H](c2ccc(Cl)cc2)[C@@H](CC(=O)N(C)C)C1,0.023,46,16,125,1990,–
CCNC(=O)OC[C@H]1CN(C)CC[C@@H]1c1ccc(Cl)cc1,0.12,100,181,4.7,854,–
CN1CC[C@H](c2ccc(Cl)cc2)[C@@H](CC(=O)O)C1,–,3810,3010,–,> 10000,–
CN1CC[C@H](c2ccc(Cl)cc2)[C@@H](COC(=O)c2ccccc2)C1,1.3,389,273,1.1,296,–
CCOC(=O)C[C@H]1CN(C)CC[C@@H]1c1ccc(Cl)cc1,0.53,101,79,2.4,191,–
CN1CC[C@H](c2ccc(Cl)cc2)[C@@H](CC(=O)NC23CC4CC(CC(C4)C2)C3)C1,2.9,1080,706,0.53,376,–
CCC[C@H]1CN(C)CC[C@@H]1c1ccc(Cl)cc1,0.029,6.5,20,11,228,–
CN1CC[C@H](c2ccc(Cl)cc2)[C@@H](CCCF)C1,0.069,356,43,120,5190,–
CN1CC[C@H](c2ccc(Cl)cc2)[C@@H](CCC(=O)O)C1,0.094,425,1300,3.5,4540,–
CN1CC[C@H](c2ccc(Cl)cc2)[C@@H](CC(=O)NCc2ccccc2)C1,0.56,107,270,0.71,191,–
CNC(=O)C[C@H]1CN(C)CC[C@@H]1c1ccc(Cl)cc1,0.11,251,–,2.5,2270,–
CN1CC[C@H](c2ccc(Cl)cc2)[C@@H](CCC(=O)Nc2ccccc2)C1,0.16,56,201,1.8,354,–
